Source: ChEMBL document CHEMBL1811814, “Synthesis and evaluation of indole, pyrazole, chromone and pyrimidine based conjugates for tumor growth inhibitory activities--development of highly efficacious cytotoxic agents” (Eur J Med Chem, 2010)

Key:
Format in all cases: functional
Design in all cases: scale not given: the % may be the effect or the level left
OVCAR-5 = experiment: Growth inhibition of human OVCAR5 cells assessed tumor cell growth at 10^-5 M
In short: (§1)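 NCI 60-human-tumor-cell-line panel screen. Each compound was tested at a single concentration of 10^-5 M, and percent growth of tumor cells was recorded for each cell line. Growth inhibition was expressed from these percent-growth values.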

OVCAR-8 = experiment: Growth inhibition of human OVCAR8 cells assessed tumor cell growth at 10^-5 M; in short: as §1
SF-268 = experiment: Growth inhibition of human SF268 cells assessed tumor cell growth at 10^-5 M; in short: as §1
TK-10 = experiment: Growth inhibition of human TK10 cells assessed tumor cell growth at 10^-5 M
In short: (§2)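 Single-dose screen at 10^-5 M across the 60 human tumor cell line panel, run to NCI standards. The value is the percent growth of each cell line in the presence of compound. Compounds active at this dose moved on to five-concentration testing (10^-4 to 10^-8 M).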

[1] = Growth inhibition of human […] cells assessed tumor cell growth at 10^-5 M; in short: as §1
LOX IMVI = experiment: Growth inhibition of human LOXIMVI cells assessed tumor cell growth at 10^-5 M; in short: as §1
CAKI-1 = experiment: Growth inhibition of human Caki1 cells assessed tumor cell growth at 10^-5 M; in short: as §1
U-251 = experiment: Growth inhibition of human U251 cells assessed tumor cell growth at 10^-5 M; in short: as §2
SF-295 = experiment: Growth inhibition of human SF295 cells assessed tumor cell growth at 10^-5 M; in short: as §1
K562 = experiment: Growth inhibition of human K562 cells assessed tumor cell growth at 10^-5 M; in short: as §1
SK-MEL-2 = experiment: Growth inhibition of human SK-MEL-2 cells assessed tumor cell growth at 10^-5 M; in short: as §1
HL-60(TB) = experiment: Growth inhibition of human HL-60(TB) cells assessed tumor cell growth at 10^-5 M
In short: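 HL-60(TB), part of the 60-line panel, tested at a single concentration of 10^-5 M. The read-out is percent tumor cell growth relative to untreated growth.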

SK-MEL-5 = experiment: Growth inhibition of human SK-MEL-5 cells assessed tumor cell growth at 10^-5 M; in short: as §1
NCI-H23 = experiment: Growth inhibition of human NCI-H23 cells assessed tumor cell growth at 10^-5 M; in short: as §1
CCRF-CEM = experiment: Growth inhibition of human CCRF-CEM cells assessed tumor cell growth at 10^-5 M; in short: as §1
A498 = experiment: Growth inhibition of human A498 cells assessed tumor cell growth at 10^-5 M; in short: as §1
MDA-MB-468 = experiment: Growth inhibition of human MDA-MB-468 cells assessed tumor cell growth at 10^-5 M; in short: as §1
MDA-MB-231 = experiment: Growth inhibition of human MDA-MB-231 cells assessed tumor cell growth at 10^-5 M; in short: as §1
ACHN = experiment: Growth inhibition of human ACHN cells assessed tumor cell growth at 10^-5 M; in short: as §1
UACC-62 = experiment: Growth inhibition of human UACC62 cells assessed tumor cell growth at 10^-5 M; in short: as §2
OVCAR-3 = experiment: Growth inhibition of human OVCAR3 cells assessed tumor cell growth at 10^-5 M; in short: as §1
M14 = experiment: Growth inhibition of human M14 cells assessed tumor cell growth at 10^-5 M; in short: as §1
MOLT-4 = experiment: Growth inhibition of human MOLT4 cells assessed tumor cell growth at 10^-5 M; in short: as §1
UACC-257 = experiment: Growth inhibition of human UACC257 cells assessed tumor cell growth at 10^-5 M; in short: as §2
RXF 393 = experiment: Growth inhibition of human RXF393 cells assessed tumor cell growth at 10^-5 M; in short: as §1
MCF7 = experiment: Growth inhibition of human MCF7 cells assessed tumor cell growth at 10^-5 M; in short: as §1
786-0 = experiment: Growth inhibition of human 786-0 cells assessed tumor cell growth at 10^-5 M; in short: as §1
COLO 205 = experiment: Growth inhibition of human COLO205 cells assessed tumor cell growth at 10^-5 M; in short: as §1
EKVX = experiment: Growth inhibition of human EKVX cells assessed tumor cell growth at 10^-5 M; in short: as §1
BT-549 = experiment: Growth inhibition of human BT549 cells assessed tumor cell growth at 10^-5 M; in short: as §1
MDA-MB-435 = experiment: Growth inhibition of human MDA-MB-435 cells assessed tumor cell growth at 10^-5 M; in short: as §1
NCI-H460 = experiment: Growth inhibition of human NCI-H460 cells assessed tumor cell growth at 10^-5 M; in short: as §1
HCT-15 = experiment: Growth inhibition of human HCT15 cells assessed tumor cell growth at 10^-5 M; in short: as §1
UO-31 = experiment: Growth inhibition of human UO31 cells assessed tumor cell growth at 10^-5 M; in short: as §2
SNB-75 = experiment: Growth inhibition of human SNB75 cells assessed tumor cell growth at 10^-5 M; in short: as §2
HCT-116 = experiment: Growth inhibition of human HCT116 cells assessed tumor cell growth at 10^-5 M; in short: as §1
HT-29 = experiment: Growth inhibition of human HT-29 cells assessed tumor cell growth at 10^-5 M; in short: as §1
HOP-92 = experiment: Growth inhibition of human HOP92 cells assessed tumor cell growth at 10^-5 M; in short: as §1
IGROV-1 = experiment: Growth inhibition of human IGROV1 cells assessed tumor cell growth at 10^-5 M; in short: as §1
SW-620 = experiment: Growth inhibition of human SW620 cells assessed tumor cell growth at 10^-5 M; in short: as §2
NCI/ADR-RES = experiment: Growth inhibition of human NCI/ADR-RES cells assessed tumor cell growth at 10^-5 M; in short: as §1
NCI-H322M = experiment: Growth inhibition of human NCI-H322M cells assessed tumor cell growth at 10^-5 M; in short: as §1
SN12C = experiment: Growth inhibition of human SN12C cells assessed tumor cell growth at 10^-5 M; in short: as §1
OVCAR-4 = experiment: Growth inhibition of human OVCAR4 cells assessed tumor cell growth at 10^-5 M; in short: as §1
PC-3 = experiment: Growth inhibition of human PC3 cells assessed tumor cell growth at 10^-5 M; in short: as §1
NCI-H226 = experiment: Growth inhibition of human NCI-H226 cells assessed tumor cell growth at 10^-5 M; in short: as §1
HOP-62 = experiment: Growth inhibition of human HOP62 cells assessed tumor cell growth at 10^-5 M; in short: as §1
SNB-19 = experiment: Growth inhibition of human SNB19 cells assessed tumor cell growth at 10^-5 M; in short: as §2
KM12 = experiment: Growth inhibition of human KM12 cells assessed tumor cell growth at 10^-5 M; in short: as §1
NCI-H522 = experiment: Growth inhibition of human NCI-H522 cells assessed tumor cell growth at 10^-5 M; in short: as §1
DU-145 = experiment: Growth inhibition of human DU145 cells assessed tumor cell growth at 10^-5 M; in short: as §1
A549 = experiment: Growth inhibition of human A549 cells assessed tumor cell growth at 10^-5 M; in short: as §1
SF-539 = experiment: Growth inhibition of human SF539 cells assessed tumor cell growth at 10^-5 M; in short: as §1
SK-OV-3 = experiment: Growth inhibition of human SKOV3 cells assessed tumor cell growth at 10^-5 M; in short: as §1
Malme-3M = experiment: Growth inhibition of human MALME-3M cells assessed tumor cell growth at 10^-5 M; in short: as §1
SK-MEL-28 = experiment: Growth inhibition of human SK-MEL-28 cells assessed tumor cell growth at 10^-5 M; in short: as §1
[2] = Growth inhibition of human Hs 578T cells assessed tumor cell growth at 10^-5 M; in short: as §1

**Q.** Which results are given for `O=C1Nc2ccccc2/C1=C/c1cn(C(=O)c2ccc(Cl)cc2)c2ccccc12`?
**A.** Activity (OVCAR-5): 110.2%; Activity (OVCAR-8): 95%; Activity (SF-268): 99.8%; Activity (TK-10): 130%; Activity [1]: 74.5%; Activity (LOX IMVI): 100%; Activity (CAKI-1): 59%; Activity (U-251): 99.4%; Activity (SF-295): 114.3%; Activity (K562): 85.6%; Activity (SK-MEL-2): 119.8%; Activity (HL-60(TB)): 150.1%; Activity (SK-MEL-5): 97.6%; Activity (NCI-H23): 90.8%; Activity (CCRF-CEM): 104.1%; Activity (A498): 116.3%; Activity (MDA-MB-468): 97.6%; Activity (MDA-MB-231): 77.7%; Activity (ACHN): 102.9%; Activity (UACC-62): 89.3%; Activity (OVCAR-3): 98.7%; Activity (M14): 102.4%; Activity (MOLT-4): 109.3%; Activity (UACC-257): 99.6%; Activity (RXF 393): 129.9%; Activity (MCF7): 59%; Activity (786-0): 111.4%; Activity (COLO 205): 58.2%; Activity (EKVX): 58.9%; Activity (BT-549): 96.4%; Activity (MDA-MB-435): 109.9%; Activity (NCI-H460): 107.2%; Activity (HCT-15): 92%; Activity (UO-31): 74.6%; Activity (SNB-75): 87.7%; Activity (HCT-116): 91.5%; Activity (HT-29): 110%; Activity (HOP-92): 99.3%; Activity (IGROV-1): 72.6%; Activity (SW-620): 102.4%; Activity (NCI/ADR-RES): 104.2%; Activity (NCI-H322M): 126.5%; Activity (SN12C): 95.4%; Activity (OVCAR-4): 78.2%; Activity (PC-3): 95.6%; Activity (NCI-H226): 92.3%; Activity (HOP-62): 110.7%; Activity (SNB-19): 99%; Activity (KM12): 40.8%; Activity (NCI-H522): 85.5%; Activity (DU-145): 118.1%; Activity (A549): 101.2%; Activity (SF-539): 99.3%; Activity (SK-OV-3): 103.8%; Activity (Malme-3M): 117.8%; Activity (SK-MEL-28): 92.9%; Activity [2]: 106%
